Most compounds without a hit are left out; they make up all but 0.77% or so of the library.
hIAP inh – blocks human intestinal alkaline phosphatase | P09923 | purified IAP, CDP-Star luminescence, 30 min | inhibition, % at 10 µM | 330,000 tested, 0.12% active;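 active = inhibition reaching a set limit with compound at 10 µM in the primary screen, cut at about 35% in these data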
Target sequence (P09923 whole entry, looked up): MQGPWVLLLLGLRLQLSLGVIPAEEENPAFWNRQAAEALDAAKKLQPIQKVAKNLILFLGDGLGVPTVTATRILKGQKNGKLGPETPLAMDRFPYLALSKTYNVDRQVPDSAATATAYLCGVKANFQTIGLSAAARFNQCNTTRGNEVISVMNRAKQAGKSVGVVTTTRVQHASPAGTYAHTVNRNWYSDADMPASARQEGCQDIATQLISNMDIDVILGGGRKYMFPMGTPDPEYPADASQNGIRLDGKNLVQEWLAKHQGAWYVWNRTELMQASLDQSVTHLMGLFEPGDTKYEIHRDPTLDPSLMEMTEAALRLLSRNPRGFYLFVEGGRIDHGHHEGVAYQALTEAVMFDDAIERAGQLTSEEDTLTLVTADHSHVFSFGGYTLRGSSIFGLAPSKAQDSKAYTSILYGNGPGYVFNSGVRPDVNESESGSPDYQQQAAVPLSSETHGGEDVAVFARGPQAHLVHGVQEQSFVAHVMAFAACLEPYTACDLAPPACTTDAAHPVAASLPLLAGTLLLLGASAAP
bIAP inh – intestinal alkaline phosphatase (bovine) inhibition; purified bovine IAP, CDP-star luminescence, 30 min; inhibition, % at 20 µM; 190,000 tested, under 10 active; AID 1019;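 active = over 50% inhibition of intestinal alkaline phosphatase at 20 µM in the single-dose screen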
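test system = bovine IAP enzyme | medium = DEA buffer 100 mM, pH 9.8, with MgCl2 1.0 mM, ZnCl2 0.02 mM | detection = luminescence | dosing = single compound dose of 20 µM, 2% DMSO final | incubation = 30 min reaction at room temperature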
hIAP act – increases human intestinal alkaline phosphatase activity; P09923; 330,000 tested, 0.16% active; purified human IAP, CDP-Star luminescence, 30 min; hits give high values; 1 = vehicle-only enzyme, 0 = enzyme-free background; activation factor at 10 µM; AID 2524;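 active = activation factor of the enzyme at least 2-fold when tested at 20 µM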
bIAP act – increases bovine intestinal alkaline phosphatase activity. purified bovine IAP, CDP-star luminescence, 30 min; hits give high values; fold of DMSO-control signal, blank-subtracted. activation factor at 20 µM. 200,000 tested, 0.17% active. AID 1016;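 active = activation factor of 2 or more at 20 µM, a signal rise over negative controls twice the positive control's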
mIAP block – mouse IAP inhibition. 330,000 tested, 0.2% active. AID 2806. purified mouse IAP, CDP-Star luminescence, 30 min. inhibition, % at 10 µM;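 active = inhibition of at least 40% at 10 µM in the primary screen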
mIAP act – increases mouse intestinal alkaline phosphatase activity. muIAP, CDP-Star luminescence, 30 min; hits give high values; 1 = vehicle-only enzyme signal, 0 = enzyme-free wells. 330,000 tested, 0.24% active. activation factor at 10 µM. AID 2805;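 active = activation factor of at least 2 at 20 µM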
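System: mouse IAP enzyme. Reagent: CDP-Star chemiluminescent phosphatase substrate. Benchmarks: DMSO wells, no-enzyme wells. Times: 30 min enzyme-substrate-compound incubation at room temperature. Detection: luminescence from enzymatic CDP-Star hydrolysis. Doses: test compounds delivered from DMSO solution.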
Large screens that a line does not name were inactive.

CC(=O)N/C(=C\c1ccccc1)C(=O)Nc1ccccc1C	none
CCCCCOc1ccc(CSCCNC(=S)Nc2ccccc2)cc1	mIAP act 2.5
OC[C@@H]1[C@@H](c2ccccc2)C(c2ccc(F)cc2)=NN1c1ccccc1	none (no result: hIAP inh, bIAP inh, hIAP act, bIAP act)
CSc1ccccc1NC(=O)CSc1cccc[n+]1[O-]	none (no result: bIAP inh, bIAP act)
Cc1cccc([C@@H]2[C@@H]3C(=O)N(Cc4ccccc4)C(=O)[C@@H]3[C@]3(C)C(=O)N(c4ccc(C(F)(F)F)cc4)C(=O)N23)c1	mIAP block 41 (no result: bIAP inh, bIAP act)
COc1cc(NC(=O)c2cccs2)c(OC)cc1NC(=O)CCC(=O)Nc1ccc(C)cc1	none (no result: bIAP inh, bIAP act)
Cc1nnsc1C(=O)N/N=C/c1ccccc1	bIAP act 5.5
CSc1nnc(-c2ccco2)c(-c2ccco2)n1	mIAP block 46
O=C(Nc1cccc(Cl)c1)NC1CCN(C2CCCCC2)C1 (stereo not drawn)	mIAP act 2.3 (no result: bIAP inh, bIAP act)
CCOC(=O)c1ccc(NC(=O)NCc2ccccc2OC)cc1	mIAP act 2.35
CN(C)c1ccc(N=Cc2ccco2)cc1	none
O=C(/C=C/c1cccc(C(F)(F)F)c1)OCC(=O)N1CCN(c2ccccc2)CC1	none (no result: bIAP inh, bIAP act)
O=C(CSc1nnc(-c2ccc3c(c2)OCO3)o1)Nc1c(F)cccc1F	mIAP block 55 (no result: bIAP inh, bIAP act)
Cc1ccc(S(=O)(=O)N(C)C)cc1NC(=S)NC1CCCC(C)C1C (stereo not drawn)	mIAP act 2.8
CCn1cc(CN2CCC(n3nccc3NC(=O)CCc3ccccc3)CC2)cn1	none (no result: bIAP inh, bIAP act)
Cn1c(-c2ccc3c(c2)OCO3)cnc1NCc1ccc(Cl)cc1	bIAP act 6.4
Cc1ccc(NC(=S)NCC(C)CSc2ccc(Cl)cc2)cc1 (stereo not drawn)	mIAP act 2.7
CCc1ccc(Nc2nnc(SCC(=O)c3c(N)n(C4CC4)c(=O)[nH]c3=O)s2)cc1	none (no result: bIAP inh, bIAP act)
COc1cc(CNCc2ccccn2)ccc1OCc1ccc(Cl)c(Cl)c1	bIAP act 2.4
O=C(/C=C/c1ccc(O)c(O)c1)c1ccccc1O	hIAP inh 70 (no result: bIAP inh, bIAP act)
CC(OC(=O)Cc1ccc(Br)cc1)C(=O)NC1CCCC1 (stereo not drawn)	none (no result: bIAP inh, bIAP act)
CCc1cccc(NC(=O)C2CCN(S(=O)(=O)c3ccc4c(c3)CC(C)N4C(C)=O)CC2)c1 (stereo not drawn)	mIAP act 2.2 (no result: bIAP inh, bIAP act)
CCOC(=O)c1cnc(-n2nc(C)cc2C)nc1NNc1nc(-c2ccccc2)cc(-c2ccccc2)n1	none
Cc1ccc(NC(=O)c2ccc3snnc3c2)cc1C	none (no result: bIAP inh, bIAP act)
C=CCNC(=O)/C=C/c1c(F)cccc1Cl	bIAP act 2.7
CC(=O)N1c2ccc(S(=O)(=O)N3CCC(C(=O)Nc4cccc(C(F)(F)F)c4)CC3)cc2CC1C (stereo not drawn)	mIAP act 2.4 (no result: bIAP inh, bIAP act)
CC(C)C[C@@]12C(=O)N(c3cccc(Br)c3)C(=O)N1[C@H](c1ccc(Cl)cc1)[C@@H]1C(=O)N(C3CCCCC3)C(=O)[C@@H]12	mIAP block 46 (no result: bIAP inh, bIAP act)
C=C(C)[C@@H]1CC[C@]2(C(=O)O)CC[C@]3(C)C(CCC4[C@@]5(C)CC[C@H](O)C(C)(C)C5CC[C@]43C)C12 (stereo partly drawn)	mIAP block 47 (no result: bIAP inh, bIAP act)
Cc1ccc2[nH]c(=O)c(C(c3nnnn3CCc3ccccc3)N3CCOCC3)cc2c1 (stereo not drawn)	mIAP block 46
COc1cc(C)ccc1S(=O)(=O)N1CCN(C23CC4CC(CC(C4)C2)C3)CC1	none
CCCCn1c(N)c(N(CC(C)C)C(=O)CC2OC(=O)c3ccccc32)c(=O)[nH]c1=O (stereo not drawn)	none (no result: bIAP inh, bIAP act)
Cc1cccc(OCc2nnc(SC(C)C(=O)O)n2-c2ccccc2)c1 (stereo not drawn)	none (no result: bIAP inh, bIAP act)
OCc1nc2ccccc2n1CCCOc1ccc(Br)cc1	bIAP act 2.9
CC(Oc1ccccc1F)C(=O)NC1CCS(=O)(=O)C1 (stereo not drawn)	none (no result: bIAP inh, bIAP act)
COc1ccc2c(c1)c1nnc(SCC(=O)N3CCCCC3C)nc1n2C (stereo not drawn)	none (no result: hIAP inh, hIAP act, mIAP block, mIAP act)
C[C@H](CO)N1C[C@H](C)[C@@H](CN(C)S(=O)(=O)c2ccccc2)Oc2ccc(NC(=O)Nc3ccc4c(c3)OCO4)cc2C1=O	mIAP act 2.6 (no result: bIAP inh, bIAP act)
CC(C)C[C@H]1CN=C(Nc2ccccc2)N1CC1CCCCCC1	none (no result: bIAP inh, bIAP act)
CSc1nsc(SC)c1NC(=O)OCCc1ccccn1	mIAP block 41
CCO[C@@H]1OC(C(=O)N2CCN(Cc3ccc4c(c3)OCO4)CC2)=C[C@H](c2cn(C(C)=O)c3ccccc23)[C@H]1CCCO	mIAP block 43
CCc1ccc(-c2nc(CN3CCC(C(=O)NCCN(CC)c4ccccc4)CC3)c(C)o2)cc1	bIAP act 4.4, mIAP act 2
COc1ccc(C2=NOC(Cn3nc(-c4ccccc4)cc3C(=O)NCc3cccs3)C2)cc1 (stereo not drawn)	mIAP act 2.9 (no result: bIAP inh, bIAP act)
COc1cccc(C(=O)Nc2cc(C)nn2-c2ccccc2)c1OC	none (no result: bIAP inh, bIAP act)
COc1ccc(-c2cn[nH]c2-c2ccc(OCc3ccc([N+](=O)[O-])cc3)cc2O)cc1	none
O=C(Cc1cccc2ccccc12)N/N=C/c1ccc(OC(=O)/C=C/c2ccco2)cc1	mIAP block 63
S=C(NCCC(c1ccccc1)c1ccccc1)Nc1ccccc1Cl	mIAP act 6
CCCCCCCCNc1ncnc2ccccc12	bIAP act 9
COCCCNC(=O)c1ccc(Cn2c(=O)c3ccccc3n(Cc3ccccc3C#N)c2=O)cc1	none
COc1ccc(CCNC(=O)COc2cccc(-n3cnnn3)c2)cc1	none (no result: bIAP inh, bIAP act)
O=S(=O)(c1ccc(NC(=S)NCCC(c2ccccc2)c2ccccc2)cc1)N1CCOCC1	mIAP act 2.1
COc1ccccc1CCC(=O)Nc1ncc(C)s1	none (no result: bIAP inh, bIAP act)
Cc1nc2cc(NC(=O)NCc3ccc4c(c3)OCO4)ccc2o1	none
C=C1CCN([C@@H](CC(C)C)C(=O)NCc2ccc(Cl)c(Cl)c2)S(=O)(=O)c2ccccc21	none (no result: bIAP inh, bIAP act)
COc1cccc(C2CN(c3ccc(F)cc3F)N=C2c2cccs2)c1OC (stereo not drawn)	mIAP act 2
C/C=N/NC(=O)c1cc(Br)ccc1O	none
COc1ccc2[nH]c3c(c2c1)CCN1C(=O)C(CC(=O)NC/C=C(\C)CCC=C(C)C)C[C@H](C(=O)N2CCCCC2)[C@@]31C (stereo partly drawn)	mIAP act 2 (no result: hIAP inh, bIAP inh, hIAP act, bIAP act)
Nc1ccc(C(=O)OCC(=O)N2c3ccccc3Sc3ccccc32)cc1[N+](=O)[O-]	none (no result: hIAP inh, hIAP act, mIAP block, mIAP act)
COc1ccc(OC)c(CN2CCC(CNC(=O)Nc3cccc(Cl)c3)CC2)c1	none
Cc1cc(C)cc(C(=O)N[C@@H](C)C(=O)N2CCC3(CC2)NCCc2[nH]cnc23)c1	none (no result: bIAP inh, bIAP act)
OCc1nc2ccccc2n1CCCCOc1ccccc1	none (no result: bIAP inh, bIAP act)
COc1cc(NC(=O)C2CCN(S(=O)(=O)c3ccc(Cl)cc3)CC2)ccc1-n1cnnn1	mIAP act 2.3
COC(=O)CN1C(=O)COc2ccc(S(=O)(=O)NCc3ccccc3)cc21	none (no result: bIAP inh, bIAP act)
Cc1cc(C)cc(NC(=O)Nc2ccc(N3CCCCC3)cc2)c1	mIAP act 2 (no result: bIAP inh, bIAP act)
S=C(Nc1ccc(Cl)c(Cl)c1)NC1CCCCC1	mIAP act 3.2
Cc1nn(CCCC(=O)NC(C)c2ccccc2)c(=O)c2nn(-c3ccccc3)c(C)c12 (stereo not drawn)	none (no result: bIAP inh, bIAP act)
COc1ccc(-c2cc(C(=O)NC(C)c3ccccn3)c3ccccc3n2)cc1OC (stereo not drawn)	none (no result: bIAP inh, bIAP act)

From PubChem
